This note sets out measurements from ChEMBL document CHEMBL1144402, “Effect of a 6-cyano substituent in 14-oxygenated N-methylmorphinans on opioid receptor binding and antinociceptive potency” (J Med Chem, 2005).

Assay [1] concerns the target Kappa-type opioid receptor (Rattus norvegicus, UniProt P34975). The experiment in a line: Displacement of[3H]U69,593 from kappa opioid receptor of rat brain membranes. The method in brief: (§1)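 Competitive binding on rat brain membrane preparations with the tritiated radioligand named for each receptor (μ, [3H]DAMGO; δ, [3H][Ile5,6]deltorphin II; κ, [3H]U69,593). Affinity is reported as inhibition constant (Ki).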

Assay [2] concerns Mus musculus. The assay is described as follows: In vivo analgesic effect of the compound (sc) assessed as antinociceptive potency by p-phenylquinone writhing test in mice. It is filed as functional. In short, it runs like this:
(§2)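 Male ICR mice of 20–30 g, each animal tested only once. Drug given subcutaneously at a minimum of three doses, 6–10 mice per dose. Hot-plate, tail-flick and p-phenylquinone writhing tests were run as modified procedures. Potency is given as the 50% effective dose with 95% confidence limits.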

For assay [3], the target named is Delta-type opioid receptor (Rattus norvegicus, UniProt P33533). The assay is described as follows: Displacement of [3H]Ile5,6]-deltorphin II from delta opioid receptor of rat brain membranes. The assay is classed as cell membranes, Membrane. The method in brief: as §1
(In a radioligand displacement assay an active substance lowers the binding of a labelled ligand.)

Assay [4] deals with Mus musculus. The experiment in a line: In vivo analgesic effect of the compound (sc) assessed as antinociceptive potency by hot plate test in mice. It is filed as functional. The method in brief:
as §2
(Thermal pain tests record how soon the animal reacts.)

Another assay concerns the target Mu-type opioid receptor (Rattus norvegicus, UniProt P33535). The experiment in a line: Displacement of [3H][DAMGO] from mu opioid receptor of rat brain membranes. It is filed as cell membranes, Membrane. The method in brief: as §1
Assay [5] relates to Mus musculus. The experiment in a line: In vivo analgesic effect of the compound (sc) assessed as antinociceptive potency by tail flick test in mice. The assay is classed as functional. In short, it runs like this:
as §2

In assay [6] the test system is Mus musculus. The assay is described as follows: In vivo analgesic effect (sc) assessed as antinociceptive potency by hot plate test in mice. It is filed as functional. The method in brief: as §2
Assay [7] relates to Mus musculus. The assay is described as follows: In vivo analgesic effect (sc) assessed as antinociceptive potency by p-phenylquinone writhing test in mice. It is filed as functional. The method in brief:
as §2
A general note: Writhing tests count abdominal constrictions after an irritant is injected.

Assay [8] relates to Mus musculus. The assay is described as follows: In vivo analgesic effect (sc) assessed as antinociceptive potency by tail flick test in mice. The assay is classed as functional. The method in brief: as §2

In general, Ki refers to the dissociation constant of the complex between target and ligand, obtained from inhibition or displacement. A higher Ki goes with a looser hold on the target. As a reminder, the ED50 is the dose at which the effect has come halfway, by size or by number of responders.

Chain of Mu-type opioid receptor (P33535 whole entry): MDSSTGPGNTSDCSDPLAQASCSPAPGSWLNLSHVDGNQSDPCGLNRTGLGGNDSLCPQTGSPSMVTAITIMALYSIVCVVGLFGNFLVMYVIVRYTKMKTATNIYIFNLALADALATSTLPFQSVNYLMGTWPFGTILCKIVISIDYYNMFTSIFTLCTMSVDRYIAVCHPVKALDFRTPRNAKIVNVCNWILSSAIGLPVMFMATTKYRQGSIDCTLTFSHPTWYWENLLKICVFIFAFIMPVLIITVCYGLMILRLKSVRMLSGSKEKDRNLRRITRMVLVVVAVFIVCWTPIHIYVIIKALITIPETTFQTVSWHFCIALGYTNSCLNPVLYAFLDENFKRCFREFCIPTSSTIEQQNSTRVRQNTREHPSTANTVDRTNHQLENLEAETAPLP
Chain of Delta-type opioid receptor (P33533 whole entry): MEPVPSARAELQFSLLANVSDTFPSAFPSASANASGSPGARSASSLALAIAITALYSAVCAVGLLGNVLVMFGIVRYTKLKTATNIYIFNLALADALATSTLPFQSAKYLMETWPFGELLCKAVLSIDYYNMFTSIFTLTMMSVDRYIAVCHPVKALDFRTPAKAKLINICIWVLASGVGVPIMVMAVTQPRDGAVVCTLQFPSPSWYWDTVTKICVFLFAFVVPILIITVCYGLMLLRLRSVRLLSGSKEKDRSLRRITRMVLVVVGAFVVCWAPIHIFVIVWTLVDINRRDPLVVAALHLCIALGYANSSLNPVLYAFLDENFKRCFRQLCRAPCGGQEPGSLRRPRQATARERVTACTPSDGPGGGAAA
Chain of Kappa-type opioid receptor (P34975 whole entry): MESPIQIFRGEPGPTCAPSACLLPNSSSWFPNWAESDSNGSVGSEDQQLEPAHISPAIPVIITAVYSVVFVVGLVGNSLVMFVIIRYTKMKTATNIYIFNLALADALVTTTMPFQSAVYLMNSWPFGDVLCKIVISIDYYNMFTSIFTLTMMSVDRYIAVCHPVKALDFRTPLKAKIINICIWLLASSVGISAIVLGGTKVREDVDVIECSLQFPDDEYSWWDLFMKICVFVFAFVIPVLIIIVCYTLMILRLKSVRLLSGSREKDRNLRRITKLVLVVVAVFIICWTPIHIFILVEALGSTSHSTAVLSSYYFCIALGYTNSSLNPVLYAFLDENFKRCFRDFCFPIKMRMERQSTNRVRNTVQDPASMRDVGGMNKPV

As to `COc1ccc2c(c1OC)[C@@]13C=C(C#N)CC[C@@]1(O)[C@@H](C2)N(C)CC3`, the figures for the inhibition constant Ki (in [1]; in assay [3]; at Mu-type opioid receptor) were 364 nM, 107 nM and 2.44 nM, respectively. The ED50 in the assay on Mus musculus [2] turned out to be 0.026 mg/kg; in the assay with Mus musculus [4] it was 0.15 mg/kg; in the assay on Mus musculus [5] it was 0.018 mg/kg.
Turning to `COc1ccc2c(c1O)[C@@]13C=C(C#N)CC[C@@]1(OC)[C@@H](C2)N(C)CC3`, the Ki in [1] came to 378 nM; in assay [3], 197 nM; at Mu-type opioid receptor, 5.38 nM. The 50% effective dose (ED50) with Mus musculus [2] worked out at 0.11 mg/kg; in the assay with Mus musculus [4] it was 0.25 mg/kg; in the assay with Mus musculus [5], 0.21 mg/kg.
For `COc1ccc2c(c1O)[C@@]13C=C(C#N)CC[C@@]1(O)[C@@H](C2)N(C)CC3`, the Ki came out at 1650 nM in assay [1] and 498 nM in [3]. In addition, the median effective dose (ED50) is 0.18 mg/kg in the assay with Mus musculus [2], 0.5 mg/kg in the assay on Mus musculus [4] and 1.88 mg/kg in the assay on Mus musculus [5].
Take `COc1ccc2c(c1O)[C@]13CCN(C)[C@H](C2)[C@]1(O)CCC(=O)C3`: the inhibition constant Ki in [1] is 763 nM; in assay [3] it was 881 nM; on Mu-type opioid receptor, 32.6 nM. Also, in the assay on Mus musculus [4], the median effective dose (ED50) turned out to be 2.6 mg/kg.
Regarding `COc1ccc2c3c1O[C@H]1C(=O)CC[C@@]4(O)[C@@H](C2)N(C)CC[C@]314` [OXYCODONE], the 50% effective dose (ED50) worked out at 1.37 mg/kg with Mus musculus [6], 0.38 mg/kg in the assay with Mus musculus [7] and 0.94 mg/kg with Mus musculus [8].
For `COc1ccc2c(c1O)[C@]13CCN(C)[C@H](C2)[C@]1(OC)CCC(=O)C3`, the figures for the Ki (in assay [1]; in assay [3]; on Mu-type opioid receptor) were 592 nM, 180 nM and 4.65 nM, respectively. Further, the ED50 with Mus musculus [4] amounted to 0.29 mg/kg.
For `COc1ccc2c(c1OC)[C@]13CCN(C)[C@H](C2)[C@]1(O)CCC(=O)C3`, the Ki in [1] turned out to be 693 nM; in [3], 91.6 nM; on Mu-type opioid receptor it was 3.88 nM. The median effective dose (ED50) in the assay with Mus musculus [4] came to 0.14 mg/kg.
